Assay results from different studies.
Technique: competition with immobilised ligand
RPS6KA3 N-terminal kinase domain: Ribosomal protein S6 kinase alpha-3, N-terminal kinase domain (RPS6KA3, Homo sapiens, UniProt P51812)
RPS6KA3 C-terminal kinase domain: Ribosomal protein S6 kinase alpha-3, C-terminal kinase domain (RPS6KA3, Homo sapiens, UniProt P51812)

| Compound | target | observed | tested at | remaining binding [%] |
| --- | --- | --- | --- | --- |
| O=C(c1ccc(Nc2ncc(Cl)c(-c3cc4ccccc4s3)n2)cc1)N1CCC(N2CCCC2)CC1 | RPS6KA3 N-terminal kinase domain | binding | 1 µM | 42 |
| COc1cnc(Nc2cccc(S(N)(=O)=O)c2)nc1N1CCN(c2ccccc2)CC1 | RPS6KA3 N-terminal kinase domain | binding | 1 µM | 89 |
| C[C@H](NC(=O)c1cnc2n1[C@](C)(Cc1ccc(C#N)cc1)C(=O)N2c1cc(Cl)c(F)c(Cl)c1)C(=O)NC1(c2ccccn2)CC1 | RPS6KA3 N-terminal kinase domain | cell-free assay | 1 µM | 100 |
| COc1ncc2cc3ccccc3nc2c1C#N | RPS6KA3 N-terminal kinase domain | cell-free assay | 5 µM | 89 |
| N[C@H]1CCN(c2nccc(-c3cnn4ncccc34)n2)C1 | RPS6KA3 N-terminal kinase domain | binding | 1 µM | 89 |
| O=C(c1ccc(Nc2ncc(Cl)c(-c3ccc(Cl)s3)n2)cc1)N1CCC(N2CCCC2)CC1 | RPS6KA3 C-terminal kinase domain | binding | 1 µM | 100 |
| CN(C)c1nccc(-c2cnc3ncccn23)n1 | RPS6KA3 C-terminal kinase domain | binding | 1 µM | 78 |
| O=C(Nc1c[nH]nc1C(=O)NC1CCNCC1)c1cc(F)cc(F)c1 | RPS6KA3 C-terminal kinase domain | binding | 1 µM | 100 |
| COc1cnc(Nc2cccc(S(N)(=O)=O)c2)nc1N1CCN(c2ccccc2)C(=O)C1 | RPS6KA3 C-terminal kinase domain | binding | 1 µM | 97 |
| F[C@@H]1CCN(c2nccc(-c3cnn4ncccc34)n2)C1 | RPS6KA3 N-terminal kinase domain | binding | 1 µM | 100 |
| CN(c1ccnc(CNc2nc(Nc3ccc4c(c3)CC(=O)N4)ncc2C(F)(F)F)n1)S(C)(=O)=O | RPS6KA3 N-terminal kinase domain | cell-free assay | 1 µM | 25 |
| Cc1cnc(Nc2ccc(C(=O)N3CCC(N4CCCC4)CC3)cc2)nc1-c1cc2ccccc2s1 | RPS6KA3 C-terminal kinase domain | binding | 1 µM | 80 |
| CCN1CCN(Cc2ccc(C(=O)Nc3ccc(C)c(Oc4ccc5c(c4)CC(=O)N5)c3)cc2C(F)(F)F)CC1 | RPS6KA3 N-terminal kinase domain | binding | 1 µM | 100 |
| Cc1cnn2ncc(-c3ccnc(N(C)C)n3)c2c1 | RPS6KA3 N-terminal kinase domain | binding | 1 µM | 95 |
| FC(F)(F)Oc1cccc(-c2cnc3ccc(-c4ccncc4)nn23)c1 | RPS6KA3 C-terminal kinase domain | binding | 5 µM | 69 |
| CN(CCCC(F)(F)F)c1nccc(-c2cnn3ncccc23)n1 | RPS6KA3 C-terminal kinase domain | binding | 1 µM | 100 |
| C=CC(=O)N1CCC(C(=O)NCC(=O)N2CCN(c3nc(-c4cnc(N)nc4C(F)F)nc(N4CCOCC4)n3)CC2)CC1 | RPS6KA3 C-terminal kinase domain | binding | 1 µM | 63 |

| Compound | target | observed | tested at | remaining binding [%] |
| --- | --- | --- | --- | --- |
| c1ccc(N2CCN(Cc3nc4ccccc4[nH]3)CC2)nc1 | RPS6KA3 C-terminal kinase domain | binding | 1 µM | 100 |
| C[C@H]1CCN(c2nccc(-c3cnn4ncccc34)n2)C1 | RPS6KA3 N-terminal kinase domain | binding | 1 µM | 78 |
| c1cncc(-c2cccc(Nc3nccc(NC4CCCCC4)n3)c2)c1 | RPS6KA3 N-terminal kinase domain | binding | 10 µM | 42 |
| CN(C)c1nccc(-c2cnn3ncccc23)n1 | RPS6KA3 N-terminal kinase domain | binding | 1 µM | 82 |
| O=C(NCCCN1CCOCC1)c1ccc(Nc2nccc(-c3cc4ccccc4s3)n2)cc1 | RPS6KA3 N-terminal kinase domain | binding | 1 µM | 76 |
| C[C@H](c1ccnc(Nc2nc3ccc(-c4cc(N(C)C)ncn4)cc3[nH]2)c1)N1CCN(C(=O)CC(F)(F)F)CC1 | RPS6KA3 C-terminal kinase domain | cell-free assay | 0.1 µM | 100 |
| N#Cc1ccccc1CSc1nnc2c(n1)[nH]c1ccccc12 | RPS6KA3 N-terminal kinase domain | binding | 10 µM | 80 |
| O=C(NCCCN1CCOCC1)c1ccc(Nc2ncc(Cl)c(-c3ccc(Cl)s3)n2)cc1 | RPS6KA3 N-terminal kinase domain | binding | 1 µM | 61 |
| C[C@@]1(Cc2ccc(C#N)cc2)C(=O)N(c2cc(Cl)cc(Cl)c2)c2ncc(C(=O)NC3(c4nc(C5CCC5)no4)CC3)n21 | RPS6KA3 C-terminal kinase domain | cell-free assay | 1 µM | 100 |
| O=C(NCC1CCOCC1)c1n[nH]cc1NC(=O)c1c(F)cccc1F | RPS6KA3 N-terminal kinase domain | binding | 1 µM | 78 |
| C[C@@H](c1ccc(-n2cnc3c(N)ncnc32)cc1)N1CCc2nn(C)c(Cc3ccccc3)c2C1=O | RPS6KA3 C-terminal kinase domain | binding | 0.1 µM | 94 |
| O=C1NC(c2ccccn2)Sc2ccccc21 (stereo not shown) | RPS6KA3 N-terminal kinase domain | cell-free assay | 1 µM | 72 |
| Nc1ncc2c(n1)-c1c([nH]c3ccc(C#CC4CC4)cc13)CCCC2 | RPS6KA3 N-terminal kinase domain | binding | 1 µM | 73 |
| Cc1nccc(COC(=O)N2C[C@@H]3[C@@H](CNC(=O)c4ccc5[nH]nnc5c4)[C@@H]3C2)n1 | RPS6KA3 C-terminal kinase domain | cell-free assay | 1 µM | 86 |
| O=C(c1ccc(Nc2nccc(-c3cc4ccccc4s3)n2)cc1)N1CCC(N2CCCC2)CC1 | RPS6KA3 N-terminal kinase domain | binding | 1 µM | 78 |
| Cc1c(NC(=O)c2cc(C(N)=O)nc3cc(F)ccc23)c(C(F)(F)F)nn1Cc1ccc(C(C)(C)C)cc1 | RPS6KA3 N-terminal kinase domain | cell-free assay | 1 µM | 100 |
| CNC(=O)[C@@H]1CC[C@@H](n2c(-c3ccc4cnccc4c3)nc3ccc(C(=O)NCc4cccc(C(N)=O)c4)cc32)C1 | RPS6KA3 C-terminal kinase domain | binding | 1 µM | 100 |
